An excerpt weighted towards active compounds, which were near 2.3% of everything screened.
TRPC4 inh – inhibitors of mouse TRPC4 channel, primary screen, Fluo4 calcium, HEK293 TRPC4beta/mu-opioid cells. DAMGO-evoked Fluo4 calcium flux; active compounds read low. 0.39% of 300,000 active. Short transient receptor potential channel 4 (Mus musculus), Q9QUQ5. B-score at 10 µM;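 active = B-score over 3 SD under the library average, no early fluorescence shift, positive overall ratio signal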
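Assay system – HEK293 line stably carrying TRPC4beta and mu-opioid receptor · Doses – single dose · Detection – Fluo4 calcium-dye fluorescence, kinetic read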
TRPC6 inh – mouse TRPC6 channel inhibitors, primary screen, cell-based, HEK293, membrane potential dye; B-score at 10 µM; AID 2553, 2010; ACh-evoked depolarization; active compounds read low; Short transient receptor potential channel 6 (Mus musculus), Q61143; 1.1% of 310,000 active;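 active = B-score under library mean minus 3 SD, initial fluorescence not abnormally high, positive integrated signal ratio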;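 also: B-score derived from integrated fluorescence ratio over the kinetic read; more negative B-score means stronger inhibition of depolarization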
Target sequence (Q61143 whole entry, looked up): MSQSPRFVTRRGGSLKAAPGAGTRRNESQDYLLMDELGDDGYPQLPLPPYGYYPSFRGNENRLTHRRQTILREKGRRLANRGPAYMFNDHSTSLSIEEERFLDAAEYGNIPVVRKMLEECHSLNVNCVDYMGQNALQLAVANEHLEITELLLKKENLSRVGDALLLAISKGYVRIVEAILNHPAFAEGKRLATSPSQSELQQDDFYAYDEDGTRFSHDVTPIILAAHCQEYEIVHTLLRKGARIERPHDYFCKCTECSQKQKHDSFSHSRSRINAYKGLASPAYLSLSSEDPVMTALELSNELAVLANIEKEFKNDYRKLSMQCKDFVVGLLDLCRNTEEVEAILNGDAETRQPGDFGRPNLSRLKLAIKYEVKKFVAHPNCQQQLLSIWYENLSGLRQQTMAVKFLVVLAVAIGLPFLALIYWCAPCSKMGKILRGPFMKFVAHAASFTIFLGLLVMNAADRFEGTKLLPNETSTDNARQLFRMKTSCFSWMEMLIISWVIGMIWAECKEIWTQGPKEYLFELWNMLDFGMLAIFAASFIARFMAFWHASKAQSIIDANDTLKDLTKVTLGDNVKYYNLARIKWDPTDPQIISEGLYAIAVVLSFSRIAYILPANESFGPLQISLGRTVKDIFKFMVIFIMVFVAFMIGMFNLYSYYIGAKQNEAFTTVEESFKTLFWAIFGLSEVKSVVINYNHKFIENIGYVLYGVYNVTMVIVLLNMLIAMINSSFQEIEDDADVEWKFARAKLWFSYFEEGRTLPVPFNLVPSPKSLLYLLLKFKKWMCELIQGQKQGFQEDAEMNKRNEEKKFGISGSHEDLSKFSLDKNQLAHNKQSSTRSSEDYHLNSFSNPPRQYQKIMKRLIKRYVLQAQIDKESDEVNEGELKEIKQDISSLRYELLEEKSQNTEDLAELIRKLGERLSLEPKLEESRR
TRPC6 activator – mouse TRPC6 channel activators, primary screen, cell-based, HEK293, membrane potential dye; Short transient receptor potential channel 6 (Mus musculus), Q61143; HEK293-TRPC6 membrane potential dye fluorescence; active compounds read high; B-score at 10 µM; 0.13% of 310,000 active; AID 2550, 2010;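 active = B-score of the integrated fluorescence ratio above library mean plus 3 SD, and starting fluorescence ratio within library mean plus 5 SD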;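 also: higher score means more depolarization so channel activation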
TRPC4 PAM – positive allosteric modulators of TRPC4, primary screen, cell-based, mouse TRPC4beta, HEK293 mu-opioid, Fluo-4 calcium; DAMGO EC20, Fluo-4 Ca2+ flux; active compounds read high; Short transient receptor potential channel 4 (Mus musculus), Q9QUQ5; 0.42% of 310,000 active; B-score at 10 µM;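 active = B-score of calcium response area above 5 SD of library B-scores, with initial fluorescence ratio within 5 SD of library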
TRPC4 agonist – activators of mouse TRPC4 channel, primary screen, Fluo4 calcium, HEK293 TRPC4beta/mu-opioid cells; Short transient receptor potential channel 4 (Mus musculus), Q9QUQ5; Fluo4 calcium fluorescence; active compounds read high; B-score at 10 µM; 0.49% of 310,000 active; AID 2237, 2010;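 active = B-score above 5 SD of library B-scores, and initial fluorescence ratio not above library mean plus 5 SD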;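 also: positive B-score marks a calcium rise read as TRPC4 activation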
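Assay system: HEK293 stable line with TRPC4beta plus mu-opioid receptor; schedule: 45 min room-temperature Fluo4 loading, 110 s read; technique: kinetic Fluo4 calcium fluorescence; evaluation: integrated baseline-normalised fluorescence ratio, converted to per-well B score; controls: buffer (low) and maximal DAMGO (high)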
TRPC4 spec 2 – second check of whether TRPC6 inhibitors also affect mouse TRPC4; 42% of 920 active; shares compounds with TRPC6 inh; inhibition, % at 10 µM; HEK293 TRPC4/MOR, membrane potential dye fluorescence; channel activated by saturating DAMGO dose;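 active = compounds whose fluorescence signal differed from control wells by over 3 SD, either direction, in both duplicate plates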
TRPC4 spec – mouse TRPC4 modulation by TRPC6 hits, confirmation, selectivity assay for TRPC6 inhibitor project, cell-based, HEK293 TRPC4/mu-opioid, membrane potential dye. shares compounds with TRPC6 inh. membrane potential fluorescence. activity change, negative = inhibition, % at 10 µM. 61% of 920 active. AID 2777, 2010;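 active = rise or fall in signal beyond 3 SD of buffer-only wells in both replicate plates, either sign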;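 also: integrated kinetic ratio of fluorescence range over baseline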
HEK293 MPD ctr 2-1 – nonspecific membrane potential effects, parental HEK293, confirmation, counter-screen for TRPC6 inhibitor project, cell-based, second counter screen. 31% of 920 active. shares compounds with TRPC6 inh. signal change vs control, % at 10 µM. parental HEK293 membrane potential dye fluorescence; maximal acetylcholine challenge after compound addition;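 active = membrane potential signal moving either way by over 3 SD of the maximum-effect control, in both duplicate plates, meaning non-specific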
HEK293 MPD ctr-1 – membrane potential modulation in parental HEK293, confirmation, counter-screen for TRPC6 inhibitor project, cell-based; shares compounds with TRPC6 inh; parental HEK293 membrane potential dye fluorescence; membrane potential signal change, % at 10 µM; 60% of 920 active; AID 2780, 2010;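 active = membrane potential signal shifting up or down by more than 3 SD of buffer-only wells, on both duplicate plates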
HEK293 MPD ctr-2 – parental HEK293 membrane potential modulation, confirmation, counter-screen for TRPC6 modulator project, cell-based; membrane potential dye fluorescence; shares compounds with TRPC6 inh; membrane potential signal change, % at 10 µM; 51% of 2,400 active;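 active = membrane potential signal moves up or down beyond 5 SD from buffer-only wells, on both duplicate plates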
HEK293 MPD ctr 2-2 – second counter-screen for TRPC6 modulators: effect in parental HEK293 cells; inhibition, % at 10 µM; AID 488926; shares compounds with TRPC6 inh; membrane potential dye fluorescence; after compound, maximal acetylcholine stimulation; 14% of 2,400 active;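 active = membrane potential signal drops by more than 5 SD from the mean control signal, in both duplicate plates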
TRPC4 ctr mod – TRPC4 modulation by TRPC6 hit compounds, confirmation, selectivity assay for TRPC6 modulator project, cell-based, HEK293 TRPC4/mu-opioid, membrane potential dye, mouse | shares compounds with TRPC6 inh | membrane potential fluorescence | percent change from control (negative = decrease, positive = increase), % at 10 µM | 69% of 2,400 active;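 active = membrane potential signal moved up or down beyond 5 SD of buffer control wells, in both duplicate plates, actives on both sides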
TRPC4 ctr inh 2 – second check of whether TRPC6 modulators also affect mouse TRPC4 | HEK293 TRPC4/mu-opioid, membrane potential dye fluorescence; stimulated with maximal-effect DAMGO | 55% of 2,400 active | inhibition, % at 10 µM | shares compounds with TRPC6 inh | AID 488928;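 active = drop in membrane potential signal beyond 5 SD of the control wells in both duplicate plates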;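 also: TRPC4 counter screen for TRPC6 hits run under conditions tuned for TRPC6 not TRPC4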
TRPC6 inh conf – mouse TRPC6 channel inhibitors, confirmation, HEK293 cells, membrane potential dye, duplicate | shares compounds with TRPC6 inh | ACh-evoked depolarization | inhibition, % at 10 µM | 43% of 3,300 active | AID 488960, 2010;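 active = fluorescence ratio falls more than 5 SD below the full-stimulation control mean, in both duplicate runs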;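 also: integrated fluorescence ratio of peak minus minimum over baseline after agonist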
TRPC6 act conf – mouse TRPC6 channel activators, confirmation, HEK293 cells, membrane potential dye, duplicate; activation, % at 10 µM; AID 488961, 2010; HEK293-TRPC6 membrane potential dye fluorescence, FDSS; shares compounds with TRPC6 inh; 11% of 2,800 active;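 active = ratio signal rise beyond 5 SD above unstimulated control wells' mean, seen in both duplicate runs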
A number is an active result; – = inactive; · = no result given; + = active, no number.

SMILES	TRPC4 inh	TRPC6 inh	TRPC6 activator	TRPC4 PAM	TRPC4 agonist	HEK293 MPD ctr-2	HEK293 MPD ctr 2-2	TRPC4 ctr mod	TRPC4 ctr inh 2	TRPC6 inh conf	TRPC6 act conf	others
CC(C)(C)NCc1ccccc1OCc1cccs1	-7	-9.8	–	–	–	·	·	·	·	89%	·	TRPC4 spec 2=31%;TRPC4 spec=38%;HEK293 MPD ctr 2-1=-20%;HEK293 MPD ctr-1=21%
Cc1ccc(OCC(=O)c2ccc3c(c2)CCCC3)cc1C	–	–	–	–	–	·	·	·	·	·	·
COc1cc(/C=N/Nc2nc3ccccc3[nH]2)ccc1O	–	–	–	–	–	·	·	·	·	·	·
COCCN(CCOC)c1nc(S(=O)(=O)c2ccc(C)cc2)c(Cl)s1	–	-5.41	–	–	–	106.0%	–	23.5%	–	–	·
CCOC(=O)c1sc(-c2ccc(Cl)cc2Cl)nc1O	–	–	–	–	–	·	·	·	·	·	·
CCOC(=O)C1CCCN(Cc2c(C(=O)N3CCCCC3)nc3c(C)cccn23)C1 (configuration not stated)	–	–	–	–	–	·	·	·	·	·	·
COCCNC(=O)CCSc1nc(-c2ccc(OC)cc2)cc(C(F)(F)F)n1	–	-5.6	–	–	–	–	–	–	–	–	–
CC(C)CCNC(=S)Nc1ccc2nc3n(c(=O)c2c1)CCCCC3	–	-5.2	–	–	–	–	–	–	–	–	–
Fc1ccccc1CNCCC(Cc1ccccc1)c1ccc2c(c1)OCO2 (configuration not stated)	-8	-6.3	–	–	70	119%	–	48%	69%	–	·
O=C(Nc1cc2c3c(c1)C1CCCC1CN3CC1CCCC21)c1ccccc1 (configuration not stated)	–	-5.9	–	–	–	-70%	–	-16%	–	–	–
COc1cccc(CNCc2ccc(SC)cc2)c1OC	–	–	–	–	–	·	·	·	·	·	·
CCOc1ccc(NC(=O)C(C)C(Cc2ccc(C)cc2)C(=O)O)cc1 (configuration not stated)	–	–	–	–	–	·	·	·	·	·	·
CN(C)C(CNC(=O)CCOc1ccccc1)c1ccco1 (configuration not stated)	·	–	–	–	–	·	·	·	·	·	·
O=C(Nc1ccccc1)Nc1ncc([N+](=O)[O-])s1	–	-7.4	–	–	–	·	·	·	·	96%	·	TRPC4 spec 2=54%;TRPC4 spec=43%;HEK293 MPD ctr 2-1=–;HEK293 MPD ctr-1=21%
Cc1ccc2nc(-c3cccc(N)c3)oc2c1	–	-5.5	–	–	–	–	–	–	–	–	–
COCCCNC(=S)N1CCCN(c2nc3cc(C)ccc3cc2C#N)CC1	–	-11	–	–	–	·	·	·	·	85%	·	TRPC4 spec 2=–;TRPC4 spec=–;HEK293 MPD ctr 2-1=–;HEK293 MPD ctr-1=–
COC1CCCN(Cc2cn(C)nc2-c2ccc(Oc3ccccc3)cc2)C1 (configuration not stated)	–	–	–	–	–	·	·	·	·	·	·
Cc1cc(-c2ccc(/C=N/n3cnnc3)o2)c(C)c([N+](=O)[O-])c1	–	-6	–	–	–	-221%	71%	-44%	58%	48%	–
C(=N\n1cnnc1)/c1ccc2ncccc2c1	–	-7.7	–	–	–	-280%	–	-37%	50%	–	–
CCNc1nc(CN2CCCCC2)nc2scc(-c3ccccc3)c12	–	-5.8	–	–	–	–	–	–	39%	–	–
COc1ccc(Cl)cc1C(=O)Nc1nnn(C)n1	–	–	–	–	–	·	·	·	·	·	·
CSCCC(N=C1NS(=O)(=O)c2ccccc21)C(=O)N1CCCC(C(N)=O)C1 (configuration not stated)	–	–	–	–	–	·	·	·	·	·	·
Clc1ccccc1C1=CC(c2ccco2)n2ncnc2N1 (configuration not stated)	–	–	–	–	–	·	·	·	·	·	·
Oc1ccc(Cl)cc1Cc1cc(Cl)ccc1O	–	-5.12	–	–	–	–	69.0%	-12.5%	63.0%	66.5%	–
